SMILES strings stand for the structures. Active and inactive are the calls of the source. The calls are words filed in the database; no cut-off is given here.

The target of assay [1] is T1, Mitogen-activated protein kinase 12 (Homo sapiens) (UniProt P53778).
T1 sequence (whole entry): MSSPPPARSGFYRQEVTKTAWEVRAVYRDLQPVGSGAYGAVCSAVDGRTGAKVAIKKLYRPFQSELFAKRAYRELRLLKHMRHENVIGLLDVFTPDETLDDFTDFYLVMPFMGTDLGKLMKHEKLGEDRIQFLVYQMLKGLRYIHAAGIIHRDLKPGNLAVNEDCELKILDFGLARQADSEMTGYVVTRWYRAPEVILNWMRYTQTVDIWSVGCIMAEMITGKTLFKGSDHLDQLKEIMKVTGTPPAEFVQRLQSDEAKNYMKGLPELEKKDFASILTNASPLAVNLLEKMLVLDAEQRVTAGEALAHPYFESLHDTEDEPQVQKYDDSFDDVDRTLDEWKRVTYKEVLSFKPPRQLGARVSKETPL
Put plainly: Inhibition of human recombinant p38gamma at 40 nM in presence of ATP by radiometric assay relative to control.

The target of assay [2] is Fibroblast growth factor receptor 3 (Homo sapiens) (UniProt P22607). Put plainly: Inhibition of human recombinant FGFR3 at 40 nM in presence of ATP by radiometric assay relative to control.
The target of assay [3] is Transcription initiation factor TFIID subunit 1-like (Homo sapiens) (UniProt Q8IZX4). Nature of the assay: Inhibition of human recombinant TAF1L at 40 nM in presence of ATP by radiometric assay relative to control.
For a further assay, the system named is U2OS. Nature of the assay: Inhibition of autophagy in human U2OS cells assessed as ATG12-positive puncta formation at 5 uM incubated for 2.5 hrs in presence of AZD8055 by Fluorescent microscopy based analysis. The class given is functional, cell-based. Summed up:
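U2OS cells treated 2.5 hr with vehicle or 100 nM AZD8055, with or without 5 μM inhibitor; fixed and immunostained for endogenous ATG12; ATG12-positive puncta (phagophores) assessed by fluorescence microscopy.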

In assay [4] the target is Tyrosine-protein kinase FRK (Homo sapiens) (UniProt P42685). Nature of the assay: Inhibition of human recombinant FRK at 40 nM in presence of ATP by radiometric assay relative to control.
The target of assay [5] is Interleukin-1 receptor-associated kinase 1 (Homo sapiens) (UniProt P51617). Put plainly: Inhibition of human recombinant IRAK1 at 40 nM in presence of ATP by radiometric assay relative to control.
For assay [6], the target named is T2, Serine/threonine-protein kinase 3 (Homo sapiens) (UniProt Q13188).
T2 sequence (whole entry): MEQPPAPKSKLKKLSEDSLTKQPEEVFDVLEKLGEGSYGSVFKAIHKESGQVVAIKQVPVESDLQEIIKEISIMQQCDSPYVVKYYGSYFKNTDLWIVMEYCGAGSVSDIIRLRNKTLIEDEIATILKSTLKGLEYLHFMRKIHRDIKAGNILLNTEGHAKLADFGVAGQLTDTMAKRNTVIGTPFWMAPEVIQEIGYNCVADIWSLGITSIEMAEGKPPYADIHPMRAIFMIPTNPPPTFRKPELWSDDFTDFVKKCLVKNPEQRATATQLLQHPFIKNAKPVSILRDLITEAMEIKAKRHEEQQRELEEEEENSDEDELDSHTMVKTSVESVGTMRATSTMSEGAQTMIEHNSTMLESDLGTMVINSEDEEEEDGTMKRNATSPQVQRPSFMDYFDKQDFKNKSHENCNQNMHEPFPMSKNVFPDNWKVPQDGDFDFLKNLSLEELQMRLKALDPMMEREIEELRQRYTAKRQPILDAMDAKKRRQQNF
Nature of the assay: Inhibition of human recombinant MST2 at 500 nM in presence of ATP by radiometric assay relative to control.

For assay [7], the target named is Serine/threonine-protein kinase SIK3 (Homo sapiens) (UniProt Q9Y2K2). Put plainly: Inhibition of human recombinant QSK at 500 nM in presence of ATP by radiometric assay relative to control.
Assay [8] concerns the target T3, Tyrosine-protein kinase JAK3 (Homo sapiens) (UniProt P52333).
T3 sequence (whole entry): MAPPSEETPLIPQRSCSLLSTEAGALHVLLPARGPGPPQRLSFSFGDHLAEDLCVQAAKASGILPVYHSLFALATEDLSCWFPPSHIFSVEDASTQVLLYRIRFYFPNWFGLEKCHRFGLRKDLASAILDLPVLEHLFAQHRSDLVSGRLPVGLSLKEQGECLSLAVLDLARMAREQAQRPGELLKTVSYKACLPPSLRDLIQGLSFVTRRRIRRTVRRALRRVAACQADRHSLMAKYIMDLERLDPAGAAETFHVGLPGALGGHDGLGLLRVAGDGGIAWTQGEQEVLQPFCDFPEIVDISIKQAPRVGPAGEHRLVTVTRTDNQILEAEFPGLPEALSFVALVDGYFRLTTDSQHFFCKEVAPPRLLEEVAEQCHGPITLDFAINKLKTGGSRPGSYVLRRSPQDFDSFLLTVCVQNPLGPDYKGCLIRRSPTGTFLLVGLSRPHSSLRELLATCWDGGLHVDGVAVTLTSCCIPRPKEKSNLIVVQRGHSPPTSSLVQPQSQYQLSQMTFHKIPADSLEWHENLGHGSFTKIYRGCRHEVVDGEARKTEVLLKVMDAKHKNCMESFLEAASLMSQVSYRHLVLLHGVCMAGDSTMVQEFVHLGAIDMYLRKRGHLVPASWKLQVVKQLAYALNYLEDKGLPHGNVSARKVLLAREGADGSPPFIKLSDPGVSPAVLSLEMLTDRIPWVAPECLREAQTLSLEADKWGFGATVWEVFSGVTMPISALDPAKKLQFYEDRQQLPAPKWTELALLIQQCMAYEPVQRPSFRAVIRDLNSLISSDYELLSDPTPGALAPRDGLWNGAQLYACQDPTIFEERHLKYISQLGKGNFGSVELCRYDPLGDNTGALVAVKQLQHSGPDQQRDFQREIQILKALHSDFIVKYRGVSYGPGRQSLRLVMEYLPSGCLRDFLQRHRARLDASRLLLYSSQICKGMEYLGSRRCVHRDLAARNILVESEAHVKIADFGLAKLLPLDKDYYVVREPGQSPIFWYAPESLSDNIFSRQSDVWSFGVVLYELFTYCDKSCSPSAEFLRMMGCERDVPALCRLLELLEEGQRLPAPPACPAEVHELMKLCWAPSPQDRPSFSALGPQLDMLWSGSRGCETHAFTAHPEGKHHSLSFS
Put plainly: Inhibition of human recombinant JAK3 at 500 nM in presence of ATP by radiometric assay relative to control.

Assay [9] deals with Serine/threonine-protein kinase MRCK alpha (Homo sapiens) (UniProt Q5VT25). Put plainly: Inhibition of human recombinant MRCKa at 500 nM in presence of ATP by radiometric assay relative to control.
Assay [10] has as its target Wee1-like protein kinase (Homo sapiens) (UniProt P30291). Nature of the assay: Inhibition of human recombinant Wee1 at 500 nM related to control ULK1.

Chain of Fibroblast growth factor receptor 3 (Homo sapiens) (P22607 23-806 limits assumed): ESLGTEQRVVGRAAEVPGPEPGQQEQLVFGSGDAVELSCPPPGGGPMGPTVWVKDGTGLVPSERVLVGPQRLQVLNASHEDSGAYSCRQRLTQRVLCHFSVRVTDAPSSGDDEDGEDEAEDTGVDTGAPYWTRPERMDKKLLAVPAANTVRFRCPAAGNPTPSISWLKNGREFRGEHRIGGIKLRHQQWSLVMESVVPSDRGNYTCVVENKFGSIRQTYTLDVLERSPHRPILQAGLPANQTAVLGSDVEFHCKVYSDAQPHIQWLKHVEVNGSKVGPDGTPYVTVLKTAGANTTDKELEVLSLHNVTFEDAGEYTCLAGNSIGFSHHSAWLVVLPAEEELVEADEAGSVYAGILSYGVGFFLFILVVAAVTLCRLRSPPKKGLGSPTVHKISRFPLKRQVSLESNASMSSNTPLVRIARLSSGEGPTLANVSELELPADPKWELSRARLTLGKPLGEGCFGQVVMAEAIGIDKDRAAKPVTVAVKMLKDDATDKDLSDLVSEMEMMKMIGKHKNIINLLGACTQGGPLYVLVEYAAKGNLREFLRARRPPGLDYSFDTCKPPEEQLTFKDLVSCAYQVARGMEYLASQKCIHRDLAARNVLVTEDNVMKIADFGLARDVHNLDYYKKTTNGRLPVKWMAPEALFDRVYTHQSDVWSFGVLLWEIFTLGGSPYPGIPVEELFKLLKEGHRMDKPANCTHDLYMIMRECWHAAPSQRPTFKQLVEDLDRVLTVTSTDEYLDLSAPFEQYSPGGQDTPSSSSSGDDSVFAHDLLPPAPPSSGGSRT
Chain of Interleukin-1 receptor-associated kinase 1 (Homo sapiens) (P51617 whole entry, looked up): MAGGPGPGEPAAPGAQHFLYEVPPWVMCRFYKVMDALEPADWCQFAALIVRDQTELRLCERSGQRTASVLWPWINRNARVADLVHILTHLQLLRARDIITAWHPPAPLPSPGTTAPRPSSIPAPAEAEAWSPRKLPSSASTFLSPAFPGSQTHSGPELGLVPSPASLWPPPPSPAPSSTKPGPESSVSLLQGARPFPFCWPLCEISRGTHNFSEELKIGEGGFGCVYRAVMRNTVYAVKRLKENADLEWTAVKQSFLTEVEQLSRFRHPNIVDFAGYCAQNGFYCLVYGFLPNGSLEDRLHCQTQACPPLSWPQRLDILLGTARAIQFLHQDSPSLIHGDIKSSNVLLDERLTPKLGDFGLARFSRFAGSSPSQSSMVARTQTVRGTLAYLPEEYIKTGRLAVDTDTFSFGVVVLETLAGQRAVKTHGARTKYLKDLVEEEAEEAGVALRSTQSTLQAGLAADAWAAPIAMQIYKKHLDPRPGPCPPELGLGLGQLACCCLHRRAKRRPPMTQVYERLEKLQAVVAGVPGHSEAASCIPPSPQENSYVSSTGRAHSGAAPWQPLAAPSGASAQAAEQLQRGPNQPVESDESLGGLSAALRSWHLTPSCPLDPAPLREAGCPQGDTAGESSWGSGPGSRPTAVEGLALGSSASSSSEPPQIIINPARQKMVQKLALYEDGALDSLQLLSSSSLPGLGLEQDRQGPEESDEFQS
Chain of Serine/threonine-protein kinase SIK3 (Homo sapiens) (Q9Y2K2 whole entry, looked up): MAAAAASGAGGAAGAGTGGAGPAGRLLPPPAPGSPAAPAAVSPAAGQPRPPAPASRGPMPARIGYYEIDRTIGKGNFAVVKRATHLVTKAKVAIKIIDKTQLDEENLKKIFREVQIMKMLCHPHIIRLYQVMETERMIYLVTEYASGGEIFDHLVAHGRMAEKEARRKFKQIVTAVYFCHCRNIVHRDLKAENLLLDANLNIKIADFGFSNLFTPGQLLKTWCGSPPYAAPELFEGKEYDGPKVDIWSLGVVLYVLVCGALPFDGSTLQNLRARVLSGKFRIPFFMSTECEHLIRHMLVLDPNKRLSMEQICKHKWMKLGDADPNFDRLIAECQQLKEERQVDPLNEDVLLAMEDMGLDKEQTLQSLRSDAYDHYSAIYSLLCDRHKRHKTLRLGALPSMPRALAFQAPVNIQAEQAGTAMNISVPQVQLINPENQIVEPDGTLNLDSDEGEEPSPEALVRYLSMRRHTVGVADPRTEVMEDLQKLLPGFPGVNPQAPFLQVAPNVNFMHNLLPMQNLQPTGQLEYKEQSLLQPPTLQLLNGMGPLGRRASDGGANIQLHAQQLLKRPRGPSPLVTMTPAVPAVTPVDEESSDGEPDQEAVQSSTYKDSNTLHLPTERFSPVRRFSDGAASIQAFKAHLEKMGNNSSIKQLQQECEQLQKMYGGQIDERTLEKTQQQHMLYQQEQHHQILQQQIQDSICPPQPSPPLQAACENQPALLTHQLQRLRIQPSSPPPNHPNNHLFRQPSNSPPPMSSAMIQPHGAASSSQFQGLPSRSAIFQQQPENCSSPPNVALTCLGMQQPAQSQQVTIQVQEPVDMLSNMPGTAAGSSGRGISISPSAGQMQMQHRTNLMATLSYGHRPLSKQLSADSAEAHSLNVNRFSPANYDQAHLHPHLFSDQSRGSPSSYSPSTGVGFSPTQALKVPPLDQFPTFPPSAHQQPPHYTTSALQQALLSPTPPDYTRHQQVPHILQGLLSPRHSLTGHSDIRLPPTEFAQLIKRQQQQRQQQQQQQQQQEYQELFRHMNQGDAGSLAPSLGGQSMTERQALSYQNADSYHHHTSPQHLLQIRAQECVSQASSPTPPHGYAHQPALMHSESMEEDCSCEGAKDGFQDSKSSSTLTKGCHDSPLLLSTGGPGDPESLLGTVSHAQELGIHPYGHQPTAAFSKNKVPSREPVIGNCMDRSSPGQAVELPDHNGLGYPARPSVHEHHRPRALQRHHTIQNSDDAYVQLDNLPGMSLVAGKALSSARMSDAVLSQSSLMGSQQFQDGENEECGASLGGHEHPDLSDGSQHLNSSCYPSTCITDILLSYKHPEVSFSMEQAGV
Chain of Wee1-like protein kinase (Homo sapiens) (P30291 whole entry, looked up): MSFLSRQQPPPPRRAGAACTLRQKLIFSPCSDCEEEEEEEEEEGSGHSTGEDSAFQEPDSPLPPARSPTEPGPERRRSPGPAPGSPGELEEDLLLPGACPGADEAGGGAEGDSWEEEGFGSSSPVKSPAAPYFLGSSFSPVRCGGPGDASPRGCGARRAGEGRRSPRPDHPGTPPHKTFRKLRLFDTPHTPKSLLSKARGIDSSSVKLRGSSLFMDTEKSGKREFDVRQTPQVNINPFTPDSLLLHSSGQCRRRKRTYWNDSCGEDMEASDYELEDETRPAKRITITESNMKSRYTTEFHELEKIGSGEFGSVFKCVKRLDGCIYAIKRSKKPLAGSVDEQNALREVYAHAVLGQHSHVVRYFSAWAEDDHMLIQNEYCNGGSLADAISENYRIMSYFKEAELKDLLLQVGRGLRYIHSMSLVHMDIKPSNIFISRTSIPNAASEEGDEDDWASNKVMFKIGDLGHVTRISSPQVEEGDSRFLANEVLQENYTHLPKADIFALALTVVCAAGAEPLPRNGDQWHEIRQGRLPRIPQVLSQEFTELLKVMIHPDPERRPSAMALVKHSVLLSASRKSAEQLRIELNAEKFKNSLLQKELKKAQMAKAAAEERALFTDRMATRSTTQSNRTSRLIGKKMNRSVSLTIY
Chain of Tyrosine-protein kinase FRK (Homo sapiens) (P42685 whole entry): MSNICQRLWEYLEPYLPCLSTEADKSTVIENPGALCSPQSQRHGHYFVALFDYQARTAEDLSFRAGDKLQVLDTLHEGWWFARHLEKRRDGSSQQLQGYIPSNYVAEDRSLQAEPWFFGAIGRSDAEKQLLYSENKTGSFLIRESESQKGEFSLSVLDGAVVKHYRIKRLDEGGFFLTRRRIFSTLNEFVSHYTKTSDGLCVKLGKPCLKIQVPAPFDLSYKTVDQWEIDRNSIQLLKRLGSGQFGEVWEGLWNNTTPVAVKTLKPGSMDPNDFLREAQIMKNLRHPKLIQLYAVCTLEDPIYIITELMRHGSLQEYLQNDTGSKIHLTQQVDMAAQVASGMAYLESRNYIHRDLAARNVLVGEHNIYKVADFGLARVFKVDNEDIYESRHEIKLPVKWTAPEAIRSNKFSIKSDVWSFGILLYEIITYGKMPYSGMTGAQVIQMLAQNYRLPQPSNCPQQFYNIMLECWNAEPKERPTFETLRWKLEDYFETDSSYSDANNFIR

A word on the inhibition: it is the percentage by which the read-out fell short of the control. Take `O=C(N[C@@H](C1CC1)C(F)(F)F)c1cc(-c2cnn3cc(-c4ccc(F)cc4)cnc23)cs1`: the inhibition in assay [1] came out at 0%; in [2], 0%; in assay [3], 47%; in assay [4], 0%; in assay [5], 7%. Also, the inhibition result in the assay with U2OS is “Active”.
As for `CNC(=O)c1ccccc1Oc1nc(Nc2cc(OC)c(OC)c(OC)c2)ncc1Br`, the inhibition in assay [6] was found to be 0%; in [7] it was 8%; in [8], 21%; in [9], 7%. Besides, the fold change (FC) in assay [10] was 0.22.

For the origin of these results see ChEMBL document CHEMBL5653631, “A Potent and Selective ULK1 Inhibitor Suppresses Autophagy and Sensitizes Cancer Cells to Nutrient Stress” (iScience, 2018).
